Publication PMC8244166 (Neuron, 2020)

What was measured:
Glu864Trp channel = assay: Single channel recordings, point mutant; format: cell-based, human; details: A-967079 1 μM, +80 mV
hTRPA1 [1] = molecular target: T1, hTRPA1 (Homo sapiens, UniProt O75762); assay: Whole-cell voltage-clamp recordings of TRPA1-expressing HEK293-F cells; format: cell-based; details: whole-cell, −80 mV, n = 3
TRPA1 channel = assay: Inside-out single channel / macropatch recordings; format: cell-based, human; details: for y (single channel conductance): 1 μM GNE551, 10 μM AITC
[2] = Glutathione reactivity assay; format: physicochemical; details: 10 μM compound, 1 mM glutathione, pH7.4, 37°C, 30 minutes
Method in brief: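 The test compound (10 μM) is incubated with or without 1 mM glutathione in 50 mM potassium phosphate, pH7.4, at 37°C for 30 minutes, and the reaction is stopped on ice. Samples run by UHPLC-MS on a C18 column at 40 °C and 0.4 mL/min, with a 0.1% formic acid water/acetonitrile gradient of 5–50% B over 15 minutes, then a 95% B wash.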

Gln940Val TRPA1 = assay: Whole-cell patch clamp, point mutant; format: cell-based, human; details: GNE551 1.5 μM, AITC positive control, n = 4
Method in brief: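 HEK293-F cells are recorded whole-cell one day after transient transfection. From a 0 mV holding potential, the protocol is 10 msec at −80 mV, a 200 msec ramp to +80 mV, then 10 msec at +80 mV, applied once per second. Nominally Ca2+-free solutions are used: bath NaCl/HEPES with 0.1 mM EGTA, pH 7.4; pipette CsF with 10 mM EGTA, pH 7.2. Compounds are delivered by fast solution exchange.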

TRPA1 Glu864Trp mutant = assay: Ca2+ assay, point mutant; format: cell-based, human; details: high background Ca2+ signals
Method in brief: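 HEK293-F cells are transiently transfected with the TRPA1 construct one day before imaging. Cells are loaded with a calcium-sensitive dye for 1 h at 37 °C. Compound is added and fluorescence (Ca2+ RFU) is recorded on a kinetic fluorescence imager. EC50 comes from nonlinear regression constrained to EC50 > 0, Bottom = 0 and Hill slope between 1 and 3.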

[3] = system: rat hind paw nocifensive behavior; assay: Nocifensive behavior after intraplantar agonist injection; format: in vivo; details: 25 μl; for cumulative nocifensive time: WT rats, n = 7
Method in brief: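 Male Sprague-Dawley rats aged 8 weeks or older are used; KO versus WT littermates from heterozygote crosses include both sexes. Under light restraint, a unilateral intraplantar injection of 25 μL is given with a 30-gauge needle: reference electrophile 0.1% or test agonist 10 mM. Rats are video-recorded 15 min (reference) or 30 min (test agonist) during the light phase. Licking, flicking and guarding time is scored blind offline, and groups are compared by two-tailed t-test.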

hTRPA1 [4] = molecular target: T1, hTRPA1
cryo-EM structure = molecular target: the molecule itself; assay: cryo-EM structure
[5] = inside-out, +80 mV, 1 μM GNE551 (n = 5), 100 nM WaTx (n = 8)

T1 sequence (O75762 whole entry): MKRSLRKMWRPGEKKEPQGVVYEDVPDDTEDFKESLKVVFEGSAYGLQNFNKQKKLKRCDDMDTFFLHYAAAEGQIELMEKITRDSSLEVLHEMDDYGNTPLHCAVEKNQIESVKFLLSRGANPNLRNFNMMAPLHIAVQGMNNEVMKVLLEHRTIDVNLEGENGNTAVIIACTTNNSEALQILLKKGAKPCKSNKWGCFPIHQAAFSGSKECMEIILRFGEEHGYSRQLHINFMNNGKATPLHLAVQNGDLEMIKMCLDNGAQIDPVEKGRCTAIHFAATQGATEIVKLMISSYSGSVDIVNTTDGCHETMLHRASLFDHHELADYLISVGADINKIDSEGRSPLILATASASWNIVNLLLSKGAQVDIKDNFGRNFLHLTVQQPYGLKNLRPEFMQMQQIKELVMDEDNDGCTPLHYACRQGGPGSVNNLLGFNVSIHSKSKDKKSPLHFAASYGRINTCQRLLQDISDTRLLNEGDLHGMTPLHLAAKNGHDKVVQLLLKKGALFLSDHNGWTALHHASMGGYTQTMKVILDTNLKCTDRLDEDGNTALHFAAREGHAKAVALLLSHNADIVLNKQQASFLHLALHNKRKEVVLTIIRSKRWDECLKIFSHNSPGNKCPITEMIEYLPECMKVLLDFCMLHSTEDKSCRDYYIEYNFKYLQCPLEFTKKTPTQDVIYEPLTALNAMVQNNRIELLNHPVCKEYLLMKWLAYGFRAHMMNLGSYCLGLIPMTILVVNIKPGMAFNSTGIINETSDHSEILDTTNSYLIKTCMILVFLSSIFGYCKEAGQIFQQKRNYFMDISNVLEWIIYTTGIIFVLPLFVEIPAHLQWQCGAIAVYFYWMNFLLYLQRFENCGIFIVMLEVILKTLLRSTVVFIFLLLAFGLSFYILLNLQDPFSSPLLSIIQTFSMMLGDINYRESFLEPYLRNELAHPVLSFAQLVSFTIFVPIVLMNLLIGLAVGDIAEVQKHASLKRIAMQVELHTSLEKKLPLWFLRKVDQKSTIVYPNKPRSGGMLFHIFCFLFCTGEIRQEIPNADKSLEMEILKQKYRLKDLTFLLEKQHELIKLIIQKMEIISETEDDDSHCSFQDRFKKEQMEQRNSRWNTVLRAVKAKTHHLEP

## CCC(=N\O)/C(C)=C/c1ccc(F)cc1 [A-967079, reference compound]
Glu864Trp channel
  block of high basal activity: blocked

## C=CCN=C=S [AITC, allyl isothiocyanate, reference compound]
hTRPA1 [1]
  current of second application compared to the first: 19.4 ± 4.3%
TRPA1 channel; cation Ca2+
  y (single channel conductance): 30.9 ± 6.2 pS
TRPA1 channel; cation Mg2+, 1 μM GNE551 (n = 5), 10 μM AITC (n = 4)
  Erev (reversal potential): −19.1 ± 1.5 mV
TRPA1 channel; cation Mg2+
  y (single channel conductance): 30.1 ± 6.8 pS
TRPA1 channel; cation Na+
  y (single channel conductance): 134.9 ± 11.6 pS
TRPA1 channel; nominally Ca2+-free solutions, AITC 10 μM, GNE551 1 μM
  channel desensitization: desensitized within seconds
[2]
  glutathione adduct formation: formed a glutathione adduct
Gln940Val TRPA1
  activation of mutant channel: robust response
TRPA1 Glu864Trp mutant
  response of mutant to agonist stimulation: almost lost responses
[3]; after 10 min, AITC 0.1%
  nocifensive response: completely disappeared
[3]; first 5 min period, AITC 0.1%
  cumulative nocifensive time: 102 ± 19 s
[3]; intraplantar AITC 0.1%, WT and TRPA1 KO rats
  nocifensive behavior: elicited nocifensive behavior in wild type (WT) but not in knock out (KO) rats
[3]; second 5 min period, AITC 0.1%
  cumulative nocifensive time: 57.7 ± 11.1 s

## WaTx: cell-penetrating peptide toxin that activates TRPA1 (ASPQQAKYCYEQCNVNKVPFDQCYQMCSPLERS) [reference compound]
TRPA1 channel; [5]
  opening frequency: 1.7 ± 0.5 Hz
  single channel open probability (Po): 0.045 ± 0.012
TRPA1 channel; inside-out, agonist-activated channels
  open state dwell time: 2.2 milliseconds

## cell-penetrating peptide toxin WaTx (from UniProt C0HLG4 36-68)
hTRPA1 [4]
  open state dwell time of WaTx-activated channels, inside-out patches: 2.2 milliseconds

B1: human TRPA1 [Ser448-Thr1078], truncated and non-functional construct for structural studies (domain or fragment)
chain: GSGGSGGSGGSGGSPLHFAASYGRINTCQRLLQDISDTRLLNEGDLHGMTPLHLAAKNGHDKVVQLLLKKGALFLSDHNGWTALHHASMGGYTQTMKVILDTNLKCTDRLDEDGNTALHFAAREGHAKAVALLLSHNADIVLNKQQASFLHLALHNKRKEVVLTIIRSKRWDECLKIFSHNSPGNKCPITEMIEYLPECMKVLLDFCMLHSTEDKSCRDYYIEYNFKYLQCPLEFTKKTPTQDVIYEPLTALNAMVQNNRIELLNHPVCKEYLLMKWLAYGFRAHMMNLGSYCLGLIPMTILVVNIKPGMAFNSTGIINETSDHSEILDTTNSYLIKTCMILVFLSSIFGYCKEAGQIFQQKRNYFMDISNVLEWIIYTTGIIFVLPLFVEIPAHLQWQCGAIAVYFYWMNFLLYLQRFENCGIFIVMLEVILKTLLRSTVVFIFLLLAFGLSFYILLNLQDPFSSPLLSIIQTFSMMLGDINYRESFLEPYLRNELAHPVLSFAQLVSFTIFVPIVLMNLLIGLAVGDIADVQKHASLKRIAMQVELHTSLEKKLPLWFLRKVDQKSTIVYPNKPRSGGMLFHIFCFLFCTGEIRQEIPNADKSLEMEILKQKYRLKDLTFLLEKQHELIKLIIQKMEIISET
cryo-EM structure
  binding result: binds
